In ChEMBL document CHEMBL4304833, “Development of Kinase Inactive PD173955 Analogues for Reducing Production of Aβ Peptides” (ACS Med Chem Lett, 2019):
Activity calls are given as the source filed them. No cut-off for these calls is given here.

Legend:
[1] = Cytotoxicity against mouse N2a695 cells assessed as reduction in cell viability at 10 uM incubated for 24 hrs by MTT assay; format: cell-based
Outline: (§1)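 Viability of N2a cells by MTT assay after 5 h and 24 h incubation with compound (10 μM; one comparator at 1 μM), scored as number of viable cells.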

[2] = Cytotoxicity against mouse N2a695 cells assessed as reduction in cell viability at 10 uM incubated for 5 hrs by MTT assay; format: cell-based; outline: as §1
[3] = molecular target: Beta-secretase 1 (Mus musculus) (UniProt P56818); assay: Inhibition of BACE1 in mouse N2a695 cells assessed as reduction in Abeta40 production at 10 uM incubated for 6 hrs by ELISA; format: cell-based
[4] = molecular target: Beta-secretase 1 (Mus musculus) (UniProt P56818); assay: Inhibition of BACE1 in mouse N2a695 cells assessed as reduction in Abeta42 production at 10 uM incubated for 5 hrs by ELISA relative to control; format: cell-based
Outline: (§2)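 N2a695 cells treated with compound (10 μM, or 20 μM for reference compound). Aβ42 in cell supernatant measured by human Aβ ELISA.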

[5] = molecular target: Beta-secretase 1 (Mus musculus) (UniProt P56818); assay: Inhibition of BACE1 in mouse N2a695 cells assessed as reduction in Abeta40 production at 10 uM incubated for 5 hrs by ELISA relative to control; format: cell-based
[6] = molecular target: Proto-oncogene tyrosine-protein kinase Src (Homo sapiens) (UniProt P12931); assay: Inhibition of Src (unknown origin) assessed as residual activity at 10 uM relative to control
Outline: (§3)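 Abl and Src kinase activity measured by an outside service with compounds at 10 μM; activity reported relative to control.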

[7] = species: Homo sapiens; assay: Inhibition of Abl (unknown origin) assessed as residual activity at 10 uM relative to control; outline: as §3
[8] = molecular target: Beta-secretase 1 (Mus musculus) (UniProt P56818); assay: Inhibition of BACE1 in mouse N2a695 cells transfected with human APP-C99 assessed as reduction in Abeta42 production at 10 uM incubated for 5 hrs by ELISA; format: cell-based
Outline: (§4)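 N2a cells transfected with human APP-FL or APP-C99 treated with compounds at 10 μM. Aβ40 and Aβ42 in supernatants measured by ELISA; controls were BACE inhibitor MK8931 0.5 μM and γ-secretase inhibitor DAPT 1 μM.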

[9] = molecular target: Beta-secretase 1 (Mus musculus) (UniProt P56818); assay: Inhibition of BACE1 in mouse N2a695 cells assessed as reduction in Abeta40 production at 20 uM incubated for 5 hrs by ELISA; format: cell-based
[10] = molecular target: Beta-secretase 1 (Mus musculus) (UniProt P56818); assay: Inhibition of BACE1 in mouse N2a695 cells assessed as reduction in Abeta40 production at 5 uM pretreated with BACE IV for 1 hr and measured after 5 hrs by ELISA; format: cell-based
Outline: (§5)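 N2a695 cells preincubated 1 h with DMSO or 0.5 μM BACE IV, then given fresh medium containing 5 μM compound. Aβ40 and Aβ42 measured by human Aβ ELISA as percent of DMSO or BACE IV-pretreated DMSO control. Duplicate or triplicate wells; average of three independent experiments.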

[11] = molecular target: Beta-secretase 1 (Mus musculus) (UniProt P56818); assay: Inhibition of BACE1 in mouse N2a695 cells assessed as reduction in Abeta40 production transfected with human APP-FL at 10 uM incubated for 5 hrs by ELISA; format: cell-based; outline: as §4
[12] = molecular target: Beta-secretase 1 (Mus musculus) (UniProt P56818); assay: Inhibition of BACE1 in mouse N2a695 cells assessed as reduction in Abeta40 production transfected with human APP-C99 at 10 uM incubated for 5 hrs by ELISA; format: cell-based; outline: as §4
[13] = molecular target: Beta-secretase 1 (Mus musculus) (UniProt P56818); assay: Inhibition of BACE1 in mouse N2a695 cells assessed as reduction in Abeta42 production at 5 uM pretreated with BACE IV for 1 hr and measured after 5 hrs by ELISA; format: cell-based; outline: as §5
[14] = species: Mus musculus; assay: Inhibition of Abeta42 production in mouse N2a695 cells at 20 uM incubated for 5 hrs by ELISA; format: functional, cell-based; outline: as §2
[15] = molecular target: Beta-secretase 1 (Mus musculus) (UniProt P56818); assay: Inhibition of BACE1 in mouse N2a695 cells transfected with human APP-FL assessed as reduction in Abeta42 production at 10 uM incubated for 5 hrs by ELISA; format: cell-based; outline: as §4
[16] = species: Homo sapiens; assay: Inhibition of Abl (unknown origin) assessed as residual activity at 1 uM relative to control
[17] = Cytotoxicity against mouse N2a695 cells assessed as reduction in cell viability at 1 uM incubated for 5 and 24 hrs by MTT assay; format: cell-based; outline: as §1
[18] = molecular target: Proto-oncogene tyrosine-protein kinase Src (Homo sapiens) (UniProt P12931); assay: Inhibition of Src (unknown origin) assessed as residual activity at 1 uM relative to control

Beta-secretase 1 (Mus musculus), sequence (P56818 whole entry): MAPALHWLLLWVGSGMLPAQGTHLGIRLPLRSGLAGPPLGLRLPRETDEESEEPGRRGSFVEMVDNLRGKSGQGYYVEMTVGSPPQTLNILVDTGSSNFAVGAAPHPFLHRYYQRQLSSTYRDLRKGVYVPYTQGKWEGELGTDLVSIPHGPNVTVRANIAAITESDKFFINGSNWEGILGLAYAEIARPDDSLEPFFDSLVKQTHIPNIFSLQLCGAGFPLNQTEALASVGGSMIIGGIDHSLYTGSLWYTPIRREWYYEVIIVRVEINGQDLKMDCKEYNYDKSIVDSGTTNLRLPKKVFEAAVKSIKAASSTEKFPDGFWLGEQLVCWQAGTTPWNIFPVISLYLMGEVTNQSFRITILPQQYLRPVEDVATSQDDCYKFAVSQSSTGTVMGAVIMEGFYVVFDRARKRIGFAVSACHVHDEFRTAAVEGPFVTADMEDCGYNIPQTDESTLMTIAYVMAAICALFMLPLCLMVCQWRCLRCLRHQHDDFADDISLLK
Proto-oncogene tyrosine-protein kinase Src (Homo sapiens), sequence (P12931 2-536 limits assumed): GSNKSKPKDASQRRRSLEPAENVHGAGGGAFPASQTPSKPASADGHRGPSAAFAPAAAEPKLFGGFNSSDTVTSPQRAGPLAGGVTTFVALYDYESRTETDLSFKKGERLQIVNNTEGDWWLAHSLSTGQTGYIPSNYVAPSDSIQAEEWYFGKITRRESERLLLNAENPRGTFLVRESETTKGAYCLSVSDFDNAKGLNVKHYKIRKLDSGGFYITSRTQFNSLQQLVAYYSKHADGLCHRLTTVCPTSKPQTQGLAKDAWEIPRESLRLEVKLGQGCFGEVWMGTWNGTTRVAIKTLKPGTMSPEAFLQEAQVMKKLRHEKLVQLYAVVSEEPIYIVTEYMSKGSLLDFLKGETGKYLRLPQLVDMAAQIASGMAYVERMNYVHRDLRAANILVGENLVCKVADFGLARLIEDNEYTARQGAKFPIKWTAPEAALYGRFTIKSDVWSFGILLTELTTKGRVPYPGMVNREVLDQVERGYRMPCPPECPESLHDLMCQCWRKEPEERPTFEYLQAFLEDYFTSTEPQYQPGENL

Row | SMILES | inhibition [3] | inhibition [4] [%] | inhibition [5] [%] | Activity [6] [%] | Activity [7] [%] | Activity [1] | Activity [2] | other results
1 | Cn1c(=O)c(-c2c(Cl)cccc2Cl)cc2cnc(N3CCC(N4CCCCC4)CC3)nc21 | Active |  |  |  |  | Non-Toxic | Non-Toxic | 
2 | Cc1ccc(NC(=O)c2ccc(CN3CCN(C)CC3)cc2)cc1Nc1nccc(-c2cccnc2)n1 | Active |  |  |  |  |  |  | 
3 | CN1CCN(c2ncc3cc(-c4cc(Cl)cc(Cl)c4)c(=O)n(C)c3n2)CC1 | Active |  |  |  |  | Non-Toxic | Non-Toxic | 
4 | Cl.Cn1c(=O)c(-c2c(Cl)cccc2Cl)cc2cnc(N3CCN(C4CCNCC4)CC3)nc21 | Active |  |  |  |  | Non-Toxic | Non-Toxic | 
5 | Cn1c(=O)c(-c2c(Cl)cccc2Cl)cc2cnc(N3CCNCC3)nc21 |  |  |  |  |  | Non-Toxic | Non-Toxic | inhibition [8]: Active; inhibition [9]: Active; inhibition [10]: Active; inhibition [11]: Active; inhibition [12]: inactive; inhibition [13]: Active; inhibition [14]: Active; inhibition [15]: Active
6 | CSc1cccc(Nc2ncc3cc(-c4c(Cl)cccc4Cl)c(=O)n(C)c3n2)c1 |  |  |  |  |  |  |  | Activity [16]: 99.7%; Activity [17]: Non-Toxic; Activity [18]: 99.5%
7 | Cn1c(=O)c(-c2c(Cl)cccc2Cl)cc2cnc(N3CCN(Cc4ccccc4)CC3)nc21 | Active |  |  |  |  | Toxic | Non-Toxic | 

Now from value to compound, other results behind:

Row | inhibition [3] | inhibition [4] [%] | inhibition [5] [%] | Activity [6] [%] | Activity [7] [%] | SMILES | Activity [1] | Activity [2] | other results
8 | Active | > 50 | > 50 | 10.5 | 20.8 | CN1CCC(N2CCN(c3ncc4cc(-c5c(Cl)cccc5Cl)c(=O)n(C)c4n3)CC2)CC1 | Non-Toxic | Non-Toxic | 
9 | Active |  |  |  |  | CN1CCN(c2ncc3cc(-c4c(Cl)cc(NC(=O)C(C)(C)C)cc4Cl)c(=O)n(C)c3n2)CC1 | Non-Toxic | Non-Toxic | 
10 | Active | > 50 | > 50 | 8 | 0 | Cn1c(=O)c(-c2c(Cl)cc(NC(=O)OC(C)(C)C)cc2Cl)cc2cnc(N3CCN(c4ccncc4)CC3)nc21 | Non-Toxic | Non-Toxic | inhibition [8]: Active; inhibition [10]: Active; inhibition [11]: Active; inhibition [12]: inactive; inhibition [13]: Active; inhibition [15]: Active
11 | Active | > 50 | > 50 | 8.9 | 3.2 | CN1CCC(N2CCN(c3ncc4cc(-c5c(Cl)cc(NC(=O)C(C)(C)C)cc5Cl)c(=O)n(C)c4n3)CC2)CC1 | Non-Toxic | Non-Toxic | inhibition [8]: Active; inhibition [10]: Active; inhibition [11]: Active; inhibition [12]: inactive; inhibition [13]: Active; inhibition [15]: Active
12 | Active | > 50 | > 50 | 10.4 | 8.5 | CN1CCC(N2CCN(c3ncc4cc(-c5c(Cl)cc(NC(=O)OC(C)(C)C)cc5Cl)c(=O)n(C)c4n3)CC2)CC1 | Toxic | Non-Toxic | 
